Experimental data from ChEMBL document CHEMBL3124879, “Synthesis and evaluation of 2-(1H-indol-3-yl)-4-phenylquinolines as inhibitors of cholesterol esterase” (Bioorg Med Chem Lett, 2014).

Assays:
[1] = species: Bos taurus; assay: Inhibition of bovine trypsin Suc-Ala-Ala-Pro-Arg-para-nitroanilide as substrate assessed as residual activity at 10 uM after 10 mins relative to control
Method in brief: (§1)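 Residual enzyme activity is determined in duplicate experiments in the presence of the inhibitor at a single concentration (10). Activity is expressed relative to an uninhibited control.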

[2] = molecular target: Procathepsin L (Homo sapiens) (UniProt P07711); assay: Inhibition of human cathepsin L using Z-Phe-ArgpNA as substrate assessed as residual activity at 50 uM by spectrophotometric analysis relative to control
Method in brief: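 Residual human cathepsin L activity is determined in duplicate with the inhibitor at a single concentration (50). Activity is expressed relative to an uninhibited control.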

[3] = molecular target: T1, Neutrophil elastase (Homo sapiens) (UniProt P08246); assay: Inhibition of human leukocyte elastase assessed as residual activity at 10 uM relative to control
T1 sequence (whole entry): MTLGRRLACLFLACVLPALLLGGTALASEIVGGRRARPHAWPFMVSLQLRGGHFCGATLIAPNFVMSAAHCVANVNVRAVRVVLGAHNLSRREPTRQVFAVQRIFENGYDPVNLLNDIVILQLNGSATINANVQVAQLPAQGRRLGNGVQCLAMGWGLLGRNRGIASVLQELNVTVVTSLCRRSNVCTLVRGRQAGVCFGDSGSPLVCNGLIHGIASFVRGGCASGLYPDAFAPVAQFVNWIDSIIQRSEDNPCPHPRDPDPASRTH
Method in brief: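 Residual enzyme activity measured in duplicate at one inhibitor concentration; more than 90% residual activity scored as no inhibition.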

[4] = molecular target: Acetylcholinesterase (Electrophorus electricus, UniProt O42275); assay: Inhibition of electric eel AChE
[5] = species: Sus scrofa; assay: Inhibition of porcine cholesterol esterase using para-nitrophenyl butyrate as substrate assessed as residual activity at 25 uM preincubated for 5 mins by spectrophotometric analysis relative to control
Method in brief: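 Porcine CEase read spectrophotometrically at 405 nm, 25 °C, with para-nitrophenyl butyrate. Buffer: 100 mM sodium phosphate, 100 mM NaCl. Final concentrations: 6 mM sodium taurocholate, 3% acetonitrile, 3% DMSO, 10 ng/mL enzyme. Inhibitor and substrate mixed and held 5 min, then enzyme added to start. Residual activity taken from duplicates at one inhibitor concentration.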

[6] = species: Bos taurus; assay: Inhibition of bovine chymotrypsin assessed as residual activity at 5 uM relative to control
Method in brief: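 Residual chymotrypsin activity is measured with the inhibitor present at a single concentration (5). Assays are run in duplicate, and activity is expressed relative to an uninhibited control.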

[7] = molecular target: T2, Prothrombin (Homo sapiens, UniProt P00734); assay: Inhibition of human thrombin using H-D-Phe-L-Pip-Arg-para-nitroanilide as substrate after 5 mins
[8] = Inhibition of porcine cholesterol esterase using para-nitrophenyl butyrate as substrate preincubated for 5 mins by spectrophotometric analysis; set-up: species or system Sus scrofa
Method in brief: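 CEase assay on the porcine enzyme with para-nitrophenyl butyrate in 100 mM sodium phosphate and 100 mM NaCl, at 25 °C, read at 405 nm. Final: 6 mM sodium taurocholate, 3% acetonitrile, 3% DMSO, 10 ng/mL CEase. 5 min preincubation before enzyme start. Duplicates at five inhibitor concentrations; IC50 fitted by non-linear regression to v = v0/(1+[I]/IC50).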

[9] = molecular target: T3, Neutrophil elastase (Homo sapiens, UniProt P08246); assay: Inhibition of human leukocyte elastase
T3 sequence (P08246 whole entry): T1 sequence (whole entry)

[10] = molecular target: T2, Prothrombin; assay: Inhibition of human thrombin using H-D-Phe-L-Pip-Arg-para-nitroanilide as substrate assessed as residual activity at 10 uM after 5 mins relative to control; method in brief: as §1
[11] = molecular target: Acetylcholinesterase (Electrophorus electricus) (UniProt O42275); assay: Inhibition of electric eel AChE assessed as residual activity at 10 uM relative to control; method in brief: as §1
[12] = Inhibition of bovine trypsin Suc-Ala-Ala-Pro-Arg-para-nitroanilide as substrate after 10 mins; set-up: species or system Bos taurus
[13] = Competitive inhibition of porcine cholesterol esterase using para-nitrophenyl butyrate as substrate by Lineweaver-Burk plot analysis; set-up: species or system Sus scrofa
[14] = Inhibition of bovine chymotrypsin; set-up: species or system Bos taurus
[15] = Uncompetitive inhibition of porcine cholesterol esterase using para-nitrophenyl butyrate as substrate by Lineweaver-Burk plot analysis; set-up: species or system Sus scrofa

Chain of Procathepsin L (Homo sapiens) (P07711 114-333 limits assumed): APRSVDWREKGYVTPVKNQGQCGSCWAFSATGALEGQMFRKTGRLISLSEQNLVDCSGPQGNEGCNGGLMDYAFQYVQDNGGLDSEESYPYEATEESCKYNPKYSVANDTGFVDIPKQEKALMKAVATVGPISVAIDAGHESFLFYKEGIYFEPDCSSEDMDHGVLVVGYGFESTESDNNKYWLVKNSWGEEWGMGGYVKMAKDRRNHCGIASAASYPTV
Chain of Acetylcholinesterase (O42275 whole entry): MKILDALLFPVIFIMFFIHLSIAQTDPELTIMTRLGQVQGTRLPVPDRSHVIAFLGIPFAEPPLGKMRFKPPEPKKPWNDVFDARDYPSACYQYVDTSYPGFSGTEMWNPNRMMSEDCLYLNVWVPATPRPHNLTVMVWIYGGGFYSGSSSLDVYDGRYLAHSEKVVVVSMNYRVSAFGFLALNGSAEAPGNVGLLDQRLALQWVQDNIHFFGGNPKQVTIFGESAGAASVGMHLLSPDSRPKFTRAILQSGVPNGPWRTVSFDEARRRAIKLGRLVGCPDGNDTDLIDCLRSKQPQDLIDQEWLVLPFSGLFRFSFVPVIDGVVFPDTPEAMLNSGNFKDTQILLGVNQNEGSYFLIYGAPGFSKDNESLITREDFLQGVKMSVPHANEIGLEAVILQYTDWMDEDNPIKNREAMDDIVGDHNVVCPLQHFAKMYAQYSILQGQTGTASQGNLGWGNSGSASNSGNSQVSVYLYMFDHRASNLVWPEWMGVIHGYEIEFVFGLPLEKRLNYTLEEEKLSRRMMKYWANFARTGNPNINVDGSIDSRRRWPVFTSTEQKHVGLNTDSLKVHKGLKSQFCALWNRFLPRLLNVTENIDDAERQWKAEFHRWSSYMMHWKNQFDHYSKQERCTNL
Chain of Acetylcholinesterase (Electrophorus electricus) (O42275 24-633 limits assumed): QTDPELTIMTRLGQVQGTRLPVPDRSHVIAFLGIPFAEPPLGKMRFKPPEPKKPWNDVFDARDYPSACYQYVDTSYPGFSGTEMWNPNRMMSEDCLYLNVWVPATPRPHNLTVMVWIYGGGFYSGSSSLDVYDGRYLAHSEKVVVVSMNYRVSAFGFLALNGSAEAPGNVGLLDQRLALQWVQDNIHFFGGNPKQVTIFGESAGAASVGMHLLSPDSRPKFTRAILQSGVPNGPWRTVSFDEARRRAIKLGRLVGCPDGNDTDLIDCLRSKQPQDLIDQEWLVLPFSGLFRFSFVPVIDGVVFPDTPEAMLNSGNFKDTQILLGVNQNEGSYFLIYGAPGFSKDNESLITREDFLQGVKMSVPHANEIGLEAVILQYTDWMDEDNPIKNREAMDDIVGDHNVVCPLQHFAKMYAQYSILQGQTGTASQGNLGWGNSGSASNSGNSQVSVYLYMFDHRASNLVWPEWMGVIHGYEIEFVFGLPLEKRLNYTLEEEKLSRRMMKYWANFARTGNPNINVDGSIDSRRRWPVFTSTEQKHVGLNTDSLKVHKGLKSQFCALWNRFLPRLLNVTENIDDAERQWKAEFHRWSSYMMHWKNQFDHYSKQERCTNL

Row | Compound | Activity [1] [%] | Activity [2] [%] | Activity [3] [%] | IC50 [4] [µM] | Activity [5] [%] | Activity [6] [%] | IC50 [7] [µM] | IC50 [8] [µM] | IC50 [9] [µM] | Activity [10] [%] | Activity [11] [%] | IC50 [12] [µM] | Ki [13] [µM] | IC50 [14] [µM] | Ki [15] [µM]
1 | COc1ccc(-c2cc(-c3ccccc3)c3cc([N+](=O)[O-])ccc3n2)cc1 | > 90 | > 90 | > 90 | ≥ 37 | > 90 | > 90 | ≥ 30 | ≥ 20 | – | – | – | – | – | – | –
2 | Cc1ccc(-c2cc(-c3ccccc3)c3cc(Cl)ccc3n2)cc1 | – | > 90 | – | – | – | > 90 | – | ≥ 20 | ≥ 28 | > 90 | > 90 | ≥ 51 | – | – | –
3 | O=[N+]([O-])c1ccc2nc(-c3ccccc3)cc(-c3ccccc3)c2c1 | – | > 90 | > 90 | ≥ 37 | – | > 90 | – | ≥ 20 | – | > 90 | – | ≥ 51 | – | – | –
4 | Clc1ccc2nc(-c3ccccc3)cc(-c3ccccc3)c2c1 | > 90 | > 90 | – | – | – | > 90 | – | ≥ 20 | ≥ 28 | > 90 | > 90 | – | – | – | –
5 | Clc1ccc2nc(-c3c[nH]c4ccccc34)cc(-c3ccccc3)c2c1 | > 90 | > 90 | – | ≥ 37 | – | > 90 | ≥ 30 | 1.33 | 4.22 | – | – | – | – | – | –
6 | Oc1ccc(-c2cc(-c3ccccc3)c3cc(Cl)ccc3n2)cc1 | – | > 90 | > 90 | – | – | > 90 | ≥ 30 | ≥ 20 | – | – | > 90 | ≥ 51 | – | – | –
7 | O=[N+]([O-])c1ccc2nc(-c3ccc(O)cc3)cc(-c3ccccc3)c2c1 | > 90 | > 90 | – | – | – | > 90 | ≥ 30 | ≥ 20 | 2.91 | – | > 90 | – | – | – | –
8 | Clc1ccc2nc(-c3cccc(Br)c3)cc(-c3ccccc3)c2c1 | – | > 90 | – | – | – | > 90 | – | ≥ 20 | ≥ 28 | > 90 | > 90 | ≥ 51 | – | – | –
9 | COc1ccc(-c2cc(-c3ccccc3)c3cc(Cl)ccc3n2)cc1 | > 90 | > 90 | – | – | – | > 90 | ≥ 30 | ≥ 20 | ≥ 28 | – | > 90 | – | – | – | –
10 | O=[N+]([O-])c1ccc2nc(-c3c[nH]c4ccccc34)cc(-c3ccccc3)c2c1 | > 90 | > 90 | – | 22.9 | – | – | ≥ 30 | 1.98 | 0.63 | – | – | – | 0.66 | ≥ 30 | 7
11 | O=[N+]([O-])c1ccc2nc(-c3cccc(Br)c3)cc(-c3ccccc3)c2c1 | > 90 | > 90 | – | – | – | > 90 | – | ≥ 20 | ≥ 28 | > 90 | > 90 | – | – | – | –
12 | Cc1ccc(-c2cc(-c3ccccc3)c3cc([N+](=O)[O-])ccc3n2)cc1 | > 90 | > 90 | – | – | – | > 90 | ≥ 30 | ≥ 20 | ≥ 28 | – | > 90 | – | – | – | –
